Test results: ChEMBL document CHEMBL1909595, “Characterization of a novel and selective CB1 antagonist as a radioligand for receptor occupancy studies” (Bioorg Med Chem Lett, 2011); call rule not given here
pIC50, pKd: −log10 of the molar value.

What was measured:
Brain [1] = assay: Drug uptake in brain of mouse expressing CB1 receptor at 10 uM; type: ADME, tissue-based; conditions: in vivo
Cannabinoid receptor 1 [2] = target: T1, Cannabinoid receptor 1 (Rattus norvegicus, UniProt P20272); assay: Binding affinity to rat brain CB1 receptor after 90 mins by scintillation counting
T1 sequence (P20272 whole entry): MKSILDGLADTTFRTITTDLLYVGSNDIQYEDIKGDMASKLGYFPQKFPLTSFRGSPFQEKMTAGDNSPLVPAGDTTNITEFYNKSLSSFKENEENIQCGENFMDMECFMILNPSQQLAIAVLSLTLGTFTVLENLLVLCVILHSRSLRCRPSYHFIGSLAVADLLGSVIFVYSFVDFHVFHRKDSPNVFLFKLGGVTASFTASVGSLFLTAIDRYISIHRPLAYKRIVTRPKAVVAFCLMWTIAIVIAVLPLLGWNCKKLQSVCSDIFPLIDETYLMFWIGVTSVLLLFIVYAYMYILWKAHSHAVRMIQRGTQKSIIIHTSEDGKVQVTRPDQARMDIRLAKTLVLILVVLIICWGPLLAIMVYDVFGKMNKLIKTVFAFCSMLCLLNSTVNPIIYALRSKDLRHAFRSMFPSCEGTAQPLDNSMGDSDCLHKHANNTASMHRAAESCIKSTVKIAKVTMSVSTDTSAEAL
Outline: (§1)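 Rat whole-brain or CHO (human CB1) membranes were homogenized in 10 mM HEPES/1 mM EGTA pH 7.4 with protease inhibitors, DTT and sucrose. Centrifuged at 1000 g, then the pellet was taken at 100,000 g and resuspended in 20 mM HEPES, 1 mM EGTA, 1 mM DTT, 1 mM MgCl2. Saturation with increasing [3H]BMS-725519; nonspecific binding by cold BMS-725519. 90 min at room temperature, GF/B filtration, scintillation counting. Kd and Bmax derived.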

Brain [3] = assay: Drug uptake in brain of CB1 receptor knockout mouse at 10 uM; type: ADME, tissue-based; conditions: in vivo
Cannabinoid receptor 1 [4] = target: T2, Cannabinoid receptor 1 (Homo sapiens, UniProt P21554); assay: Binding affinity to human CB1 receptor expressed in CHO cells after 90 mins by scintillation counting; type: cell-based; outline: as §1
T2 sequence (P21554 whole entry): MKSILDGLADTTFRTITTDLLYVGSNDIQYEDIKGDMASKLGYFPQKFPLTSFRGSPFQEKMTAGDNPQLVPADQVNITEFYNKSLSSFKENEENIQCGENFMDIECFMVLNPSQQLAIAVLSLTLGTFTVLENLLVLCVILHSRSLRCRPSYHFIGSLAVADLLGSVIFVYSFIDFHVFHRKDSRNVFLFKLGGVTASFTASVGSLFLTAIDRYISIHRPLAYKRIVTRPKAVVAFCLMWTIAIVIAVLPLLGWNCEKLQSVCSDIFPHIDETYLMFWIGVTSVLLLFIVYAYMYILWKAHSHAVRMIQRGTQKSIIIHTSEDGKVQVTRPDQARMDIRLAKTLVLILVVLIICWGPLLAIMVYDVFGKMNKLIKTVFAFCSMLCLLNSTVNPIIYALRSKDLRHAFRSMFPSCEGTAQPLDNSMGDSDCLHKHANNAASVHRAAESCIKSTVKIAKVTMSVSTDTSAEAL

Plasma [5] = assay: Free plasma concentration in Sprague-Dawley rat at 0.1 mg/kg, po measured 6 hrs post dose; type: ADME, organism-based; parameters: dose 0.1 mg/kg, route oral; conditions: in vivo
[6] = Protein binding in human; type: ADME
Rattus norvegicus [7] = assay: Antiobesity activity in Sprague-Dawley rat assessed as reduction in food intake at 0.3 mg/kg, po measured after 20 hrs; type: functional; parameters: scale not given: the % may be the effect or the level left
Outline: (§2)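 Male Sprague-Dawley rats, six per group, trained to bar-press for food pellets in operant chambers. Dosed p.o. in 10% DMAC/10% EtOH/10% Cremophor/70% water at 2 ml/kg. Two 20 h sessions starting at dark-cycle onset, 4 h apart. The first session was the baseline used to balance groups. Pellets counted at 1, 2, 4, 8, 12 and 20 h after lock-out. One-way ANOVA with Fisher PLSD.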

Cannabinoid receptor 1 [8] = target: T2, Cannabinoid receptor 1; assay: Displacement of [3H]-SR-141716 from human CB1 receptor
Rattus norvegicus [9] = assay: Antiobesity activity in Sprague-Dawley rat assessed as reduction in food intake at 10 mg/kg, po measured after 20 hrs; type: functional; parameters: scale not given: the % may be the effect or the level left; outline: as §2
Rattus norvegicus [10] = assay: Antiobesity activity in Sprague-Dawley rat assessed as reduction in food intake at 0.03 mg/kg, po measured after 20 hrs; type: functional; parameters: scale not given: the % may be the effect or the level left; outline: as §2
Plasma [11] = assay: Free plasma concentration in Sprague-Dawley rat at 3 mg/kg, po measured 6 hrs post dose; type: ADME, organism-based; parameters: dose 3 mg/kg, route oral; conditions: in vivo
Rattus norvegicus [12] = assay: Antiobesity activity in Sprague-Dawley rat assessed as reduction in food intake at 30 mg/kg, po measured after 20 hrs; type: functional; parameters: scale not given: the % may be the effect or the level left; outline: as §2
Rattus norvegicus [13] = assay: Ex vivo receptor occupancy of CB1 receptor in Sprague-Dawley rat at 0.03 mg/kg, po measured 6 hrs post dose; type: functional
Outline: (§3)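 Male Sprague-Dawley rats were dosed p.o. (0.03–30 mg/kg, vehicle 10% DMAC/cremophor/ethanol, 2 ml/kg) 1 h before the dark cycle. Brains were taken 6 h post-dose, three per group, frozen and cut into 20 µm cryosections. Sections pre-incubated 30 s, then 6 min with 40 nM [3H]BMS-725519 in chilled HEPES buffer. Nonspecific binding by 5 µM unlabelled BMS-725519. Three 30 s washes. Cerebellar density measured by phosphor imaging (DLU/mm², background-subtracted); occupancy expressed relative to vehicle specific binding.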

Plasma [14] = assay: Free plasma concentration in Sprague-Dawley rat at 10 mg/kg, po measured 6 hrs post dose; type: ADME, organism-based; parameters: dose 10 mg/kg, route oral; conditions: in vivo
Cannabinoid receptor 1 [15] = target: T1, Cannabinoid receptor 1; assay: Displacement of [3H]BMS-725519 from rat brain CB1 receptor after 45 mins by autoradiography
Plasma [16] = assay: Free plasma concentration in Sprague-Dawley rat at 0.03 mg/kg, po measured 6 hrs post dose; type: ADME, organism-based; parameters: dose 0.03 mg/kg, route oral; conditions: in vivo
Plasma [17] = assay: Free plasma concentration in Sprague-Dawley rat at 1 mg/kg, po measured 6 hrs post dose; type: ADME, organism-based; parameters: dose 1 mg/kg, route oral; conditions: in vivo
Rattus norvegicus [18] = assay: Antiobesity activity in Sprague-Dawley rat assessed as reduction in food intake at 0.1 mg/kg, po measured after 20 hrs; type: functional; parameters: scale not given: the % may be the effect or the level left; outline: as §2
Plasma [19] = assay: Free plasma concentration in Sprague-Dawley rat at 30 mg/kg, po measured 6 hrs post dose; type: ADME, organism-based; parameters: dose 30 mg/kg, route oral; conditions: in vivo
Rattus norvegicus [20] = assay: Ex vivo receptor occupancy of CB1 receptor in Sprague-Dawley rat at 1 mg/kg, po measured 6 hrs post dose; type: functional; outline: as §3
Cannabinoid receptor 1 [21] = target: T1, Cannabinoid receptor 1; assay: Displacement of [3H]-SR-141716 from rat CB1 receptor
Cannabinoid receptor 2 = Cannabinoid receptor 2 (Homo sapiens, UniProt P34972); assay: Displacement of [3H]-CP55940 from human CB2 receptor
Sequence of Cannabinoid receptor 2 (P34972 whole entry): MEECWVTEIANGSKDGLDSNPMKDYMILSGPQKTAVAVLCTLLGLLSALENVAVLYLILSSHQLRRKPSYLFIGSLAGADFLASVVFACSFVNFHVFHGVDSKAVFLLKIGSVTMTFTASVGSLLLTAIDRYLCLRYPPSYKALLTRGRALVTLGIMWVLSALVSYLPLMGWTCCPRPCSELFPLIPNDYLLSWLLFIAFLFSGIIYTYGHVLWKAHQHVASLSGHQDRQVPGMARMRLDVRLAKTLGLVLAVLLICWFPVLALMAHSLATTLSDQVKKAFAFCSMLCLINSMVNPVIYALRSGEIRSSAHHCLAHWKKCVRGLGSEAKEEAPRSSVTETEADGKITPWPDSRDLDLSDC

Rattus norvegicus [22] = assay: Antiobesity activity in Sprague-Dawley rat assessed as reduction in food intake at 1 mg/kg, po measured after 20 hrs; type: functional; parameters: scale not given: the % may be the effect or the level left; outline: as §2
Rattus norvegicus [23] = assay: Ex vivo receptor occupancy of CB1 receptor in Sprague-Dawley rat at 10 mg/kg, po measured 6 hrs post dose; type: functional; outline: as §3
Plasma [24] = assay: Free plasma concentration in Sprague-Dawley rat at 0.3 mg/kg, po measured 6 hrs post dose; type: ADME, organism-based; parameters: dose 0.3 mg/kg, route oral; conditions: in vivo
Rattus norvegicus [25] = assay: Antiobesity activity in Sprague-Dawley rat assessed as reduction in food intake at 3 mg/kg, po measured after 20 hrs; type: functional; parameters: scale not given: the % may be the effect or the level left; outline: as §2
Rattus norvegicus [26] = assay: Ex vivo receptor occupancy of CB1 receptor in Sprague-Dawley rat at 30 mg/kg, po measured 6 hrs post dose; type: functional; outline: as §3
Rattus norvegicus [27] = assay: Ex vivo receptor occupancy of CB1 receptor in Sprague-Dawley rat at 3 mg/kg, po measured 6 hrs post dose; type: functional; outline: as §3
Rattus norvegicus [28] = assay: Ex vivo receptor occupancy of CB1 receptor in Sprague-Dawley rat at 0.3 mg/kg, po measured 6 hrs post dose; type: functional; outline: as §3
Rattus norvegicus [29] = assay: Ex vivo receptor occupancy of CB1 receptor in Sprague-Dawley rat at 0.1 mg/kg, po measured 6 hrs post dose; type: functional; outline: as §3

In the case of `[3H]c1cc(-c2cnn3c(=O)n(Cc4ccc(C(F)(F)F)nc4[3H])nc3c2-c2ccncc2)ccc1Cl`, the Drug uptake (Brain [1]) was “Active”, the pKd (Cannabinoid receptor 1 [2]) was 7.54 and the Drug uptake (Brain [3]) was “Not Active”. For the same molecule, the pKd (Cannabinoid receptor 1 [4]) was 8.40.

In the case of `O=c1n(Cc2ccc(C(F)(F)F)nc2)nc2c(-c3ccncc3)c(-c3ccc(Cl)cc3)cnn12`, the “Cp(f)” value (Plasma [5]) was 0.0054 µM, the fraction unbound [6] was 0.05 and the Activity (Rattus norvegicus [7]) was 22.3%. The pKd (Cannabinoid receptor 1 [8]) was 8.34, the Activity (Rattus norvegicus [9]) was 67.4% and the Activity (Rattus norvegicus [10]) was 0%. The “Cp(f)” value (Plasma [11]) was 0.112 µM, the Activity (Rattus norvegicus [12]) was 72.5% and the Activity (Rattus norvegicus [13]) was 12.7%. For the same molecule, the “Cp(f)” value (Plasma [14]) was 0.531 µM, the pIC50 (Cannabinoid receptor 1 [15]) was 7.43 and the “Cp(f)” value (Plasma [16]) was 0.0015 µM. For the same molecule, the “Cp(f)” value (Plasma [17]) was 0.0494 µM, the Activity (Rattus norvegicus [18]) was 0% and the “Cp(f)” value (Plasma [19]) was 1.047 µM. For the same molecule, the Activity (Rattus norvegicus [20]) was 29.8%, the pKd (Cannabinoid receptor 1 [21]) was 7.91 and the pKd (Cannabinoid receptor 2) was < 5.00. The Activity (Rattus norvegicus [22]) was 23.7%, the Activity (Rattus norvegicus [23]) was 64.5% and the “Cp(f)” value (Plasma [24]) was 0.0153 µM. It also gave an Activity (Rattus norvegicus [25]) of 41.5%, an Activity (Rattus norvegicus [26]) of 74.1% and an Activity (Rattus norvegicus [27]) of 55.6%. For the same molecule, the Activity (Rattus norvegicus [28]) was 20.6% and the Activity (Rattus norvegicus [29]) was 14.3%.
